Activity calls are given as the source filed them. No cut-off for these calls is given here.
How the values were obtained:
Aspergillus fumigatus [1] = experiment: Induction of change in 60S ribosomal protein L27e protein level in iTRAQ-118 labelled cell wall fraction of drug-susceptible Aspergillus fumigatus KU80 delta-akuB at 0.12 ug/ml after 24 hrs in YPD medium by MS (MS/MS) analysis relative to control; assay type: functional
Summary of the method: (§1)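 Conidia at 1 × 10⁵/ml grown shaking at 37°C in YPD with or without 0.12 μg/ml caspofungin; mycelia filtered at 24 or 48 h. Secreted fraction taken from the filtrate; cell wall/plasma membrane pellet recovered after French-press lysis and a 5,000 × g spin. Proteins trypsin-digested and iTRAQ-labelled, drug vs no-drug channels at each time, then 2D LC-MS/MS. Protein ratio is the median of ratios from uniquely assigned peptides after median normalization.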

Aspergillus fumigatus [2] = experiment: Induction of change in NAP family protein level in iTRAQ-118 labelled cell wall fraction of drug-susceptible Aspergillus fumigatus KU80 delta-akuB at 0.12 ug/ml after 24 hrs in YPD medium by MS (MS/MS) analysis relative to control; assay type: functional; summary of the method: as §1
Aspergillus fumigatus [3] = experiment: Induction of change in 60s ribosomal protein yl17-b protein level in iTRAQ114 labelled secreted fraction of drug-susceptible Aspergillus fumigatus KU80 delta-akuB at 0.12 ug/ml after 24 hrs in YPD medium by MS (MS/MS) analysis relative to control; assay type: functional; summary of the method: as §1
Aspergillus fumigatus [4] = experiment: Induction of change in ribosomal protein L14 protein level in iTRAQ114 labelled secreted fraction of drug-susceptible Aspergillus fumigatus KU80 delta-akuB at 0.12 ug/ml after 24 hrs in YPD medium by MS (MS/MS) analysis relative to control; assay type: functional
Summary of the method: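 Conidia (1 × 10⁵/ml) grown in YPD, 37°C, 225 rpm, ± 0.12 μg/ml caspofungin; filtrate taken as secreted fraction, French-press lysate 5,000 × g pellet as cell wall/plasma membrane. Trypsin digests 8-plex iTRAQ-labelled (drug-free channels as references), pooled, 2D-chromatography, MS/MS. Median-normalized; protein ratio = median of unique-peptide ratios, log2 normalized.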

Aspergillus fumigatus [5] = experiment: Induction of change in ribosomal protein L29/heparin/heparan sulfate interacting gene expression in drug-susceptible Aspergillus fumigatus KU80 delta-akuB at 0.12 ug/ml after 24 hrs in YPD medium by microarray analysis relative to control; assay type: functional
Summary of the method: (§2)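 Mycelia grown from 1 × 10⁵ conidia/ml in YPD at 37°C, 225 rpm, with or without 0.12 μg/ml caspofungin. Total RNA extracted, DNase-treated; 2 μg labelled per TIGR SOP M007 for whole-genome array hybridization. Three independent experiments with dye flip (6 replicates); >2-fold change deemed significant.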

Aspergillus fumigatus [6] = experiment: Induction of change in aconitate hydratase, mitochondrial protein level in iTRAQ-116 labelled secreted fraction of drug-susceptible Aspergillus fumigatus KU80 delta-akuB at 0.12 ug/ml after 48 hrs in YPD medium by MS (MS/MS) analysis relative to control; assay type: functional; summary of the method: as §1
Aspergillus fumigatus [7] = experiment: Induction of change in Mn superoxide dismutase MnSOD protein level in iTRAQ114 labelled cell wall fraction of drug-susceptible Aspergillus fumigatus KU80 delta-akuB at 0.12 ug/ml after 24 hrs in YPD medium by MS (MS/MS) analysis relative to control; assay type: functional; summary of the method: as §1
Aspergillus fumigatus [8] = experiment: Induction of change in cytosolic small ribosomal subunit S15, putative protein level in iTRAQ114 labelled cell wall fraction of drug-susceptible Aspergillus fumigatus KU80 delta-akuB at 0.12 ug/ml after 24 hrs in YPD medium by MS (MS/MS) analysis relative to control; assay type: functional; summary of the method: as §1
Aspergillus fumigatus [9] = experiment: Induction of change in large subunit ribosomal protein L3 gene expression in drug-susceptible Aspergillus fumigatus KU80 delta-akuB at 0.12 ug/ml after 24 hrs in YPD medium by microarray analysis relative to control; assay type: functional; summary of the method: as §2
Aspergillus fumigatus [10] = experiment: Induction of change in cytosolic small ribosomal subunit S4, putative gene expression in drug-susceptible Aspergillus fumigatus KU80 delta-akuB at 0.12 ug/ml after 24 hrs in YPD medium by microarray analysis relative to control; assay type: functional
Summary of the method: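 Mycelia grown in YPD ± 0.12 μg/ml caspofungin (1 × 10⁵ conidia/ml, 37°C, shaking) and harvested at 24 or 48 h. Total RNA extracted, DNase-treated and quality-checked; 2 μg labelled per TIGR SOP M007 and hybridized to whole-genome arrays. Three independent experiments with dye flip (6 replicates); drug vs untreated fold change.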

Aspergillus fumigatus [11] = experiment: Induction of change in 40S ribosomal protein S3Ae protein level in iTRAQ114 labelled cell wall fraction of drug-resistant Aspergillus fumigatus EMFR-S678P at 0.12 ug/ml after 24 hrs in YPD medium by MS (MS/MS) analysis relative to control; assay type: functional
Summary of the method: (§3)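 Conidia at 1 × 10⁵/ml were grown at 37°C, shaking at 225 rpm, in YPD with or without 0.12 μg/ml caspofungin for 24 or 48 h. The culture filtrate was kept as the secreted fraction. Mycelia were lysed by French press in HEPES/glycerol/EDTA/PMSF/DTT buffer, and the 5,000 × g pellet was washed to give CW/PM. Proteins were reduced, alkylated and trypsin-digested at 37°C overnight, then iTRAQ-labelled and run by 2D LC-MS/MS. Ratios are the median of unique-peptide ratios, median-normalized, versus the no-drug control.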

Aspergillus fumigatus [12] = experiment: Antifungal activity against drug-resistant Aspergillus fumigatus EMFR-S678P assessed as reduction in colony size at 0.12 ug/ml; assay type: functional, organism-based
Aspergillus fumigatus [13] = experiment: Induction of change in cytochrome c protein level in iTRAQ114 labelled secreted fraction of drug-resistant Aspergillus fumigatus EMFR-S678P at 0.12 ug/ml after 24 hrs in YPD medium by MS (MS/MS) analysis relative to control; assay type: functional; summary of the method: as §3
Aspergillus fumigatus [14] = experiment: Induction of change in phosphoglycerate kinase PgkA, putative protein level in iTRAQ-118 labelled cell wall fraction of drug-resistant Aspergillus fumigatus EMFR-S678P at 0.12 ug/ml after 24 hrs in YPD medium by MS (MS/MS) analysis relative to control; assay type: functional; summary of the method: as §3
Aspergillus fumigatus [15] = experiment: Induction of change in glycine-rich RNA-binding protein, putative protein level in iTRAQ-118 labelled cell wall fraction of drug-resistant Aspergillus fumigatus EMFR-S678P at 0.12 ug/ml after 24 hrs in YPD medium by MS (MS/MS) analysis relative to control; assay type: functional; summary of the method: as §3
Aspergillus fumigatus [16] = experiment: Induction of change in 60S ribosomal protein L10 protein level in iTRAQ-118 labelled cell wall fraction of drug-resistant Aspergillus fumigatus EMFR-S678P at 0.12 ug/ml after 24 hrs in YPD medium by MS (MS/MS) analysis relative to control; assay type: functional, organism-based; summary of the method: as §3
Aspergillus fumigatus [17] = experiment: Induction of change in allergen Asp F3 protein level in iTRAQ-116 labelled secreted fraction of drug-resistant Aspergillus fumigatus EMFR-S678P at 0.12 ug/ml after 48 hrs in YPD medium by MS (MS/MS) analysis relative to control; assay type: functional; summary of the method: as §3
Aspergillus fumigatus [18] = experiment: Induction of change in BYS1 domain protein, putative protein level in iTRAQ-121 labelled cell wall fraction of drug-susceptible Aspergillus fumigatus KU80 delta-akuB at 0.12 ug/ml after 48 hrs in YPD medium by MS (MS/MS) analysis relative to control

CC[C@H](C)C[C@H](C)CCCCCCCCC(=O)N[C@H]1C[C@@H](O)[C@@H](NCCN)NC(=O)[C@@H]2[C@@H](O)CCN2C(=O)[C@H]([C@H](O)CCN)NC(=O)[C@H]([C@H](O)[C@@H](O)c2ccc(O)cc2)NC(=O)[C@@H]2C[C@@H](O)CN2C(=O)[C@H]([C@@H](C)O)NC1=O [CASPOFUNGIN]
fold change (FC) (Aspergillus fumigatus [1]): 2.6 | fold change (FC) (Aspergillus fumigatus [2]): 2.8 | fold change (FC) (Aspergillus fumigatus [3]): -1 | fold change (FC) (Aspergillus fumigatus [4]): -1.1 | fold change (FC) (Aspergillus fumigatus [5]): 6.5 | fold change (FC) (Aspergillus fumigatus [6]): 1.2 | fold change (FC) (Aspergillus fumigatus [7]): -1.2 | fold change (FC) (Aspergillus fumigatus [8]): 1.9 | fold change (FC) (Aspergillus fumigatus [9]): 3.5 | fold change (FC) (Aspergillus fumigatus [10]): 3.8 | fold change (FC) (Aspergillus fumigatus [11]): 1.07 | Activity (Aspergillus fumigatus [12]): Active | fold change (FC) (Aspergillus fumigatus [13]): -1.07 | fold change (FC) (Aspergillus fumigatus [14]): -1.15 | fold change (FC) (Aspergillus fumigatus [15]): 1.52 | Activity (Aspergillus fumigatus [16]): inactive | fold change (FC) (Aspergillus fumigatus [17]): -1.52 | fold change (FC) (Aspergillus fumigatus [18]): -2.5

Reference: ChEMBL document CHEMBL1687827, “Profiling the Aspergillus fumigatus proteome in response to caspofungin” (2011)
